Reference: ChEMBL document CHEMBL2062435, “Synthesis and in vitro antibacterial activity of gemifloxacin derivatives containing a substituted benzyloxime moiety” (2012)

Each compound was assayed on Klebsiella pneumoniae (assay: Antimicrobial activity against Klebsiella pneumoniae 10-2 after 18-24 hrs by two-fold serial dilution method).
Format: functional
Method in brief: (§1)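 Agar-medium twofold serial dilution against Gram-positive and Gram-negative strains; MIC taken as the lowest compound concentration giving complete inhibition of bacterial growth after incubation at 35 °C for 18-24 h.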

Structure (SMILES) | MIC
COc1ccc(CO/N=C2\CN(c3nc4c(cc3F)c(=O)c(C(=O)O)cn4C3CC3)CC2CN)c(Cl)c1OC.CS(=O)(=O)O (racemic) | > 128 µg/mL

These compounds were tested on Enterococcus faecalis (assay: Antimicrobial activity against Enterococcus faecalis 10-6 after 18-24 hrs by two-fold serial dilution method).
Format: functional
Method in brief: as §1

Structure (SMILES) | MIC
COc1ccc(CO/N=C2\CN(c3nc4c(cc3F)c(=O)c(C(=O)O)cn4C3CC3)CC2CN)c(Cl)c1OC.CS(=O)(=O)O (racemic) | 4 µg/mL

What follows are compounds tested on Pseudomonas aeruginosa (assay: Antimicrobial activity against extended spectrum beta-lactamases-producing Pseudomonas aeruginosa 10-20 after 18-24 hrs by two-fold serial dilution method).
Format: functional
Method in brief: as §1

Structure (SMILES) | MIC
COc1ccc(CO/N=C2\CN(c3nc4c(cc3F)c(=O)c(C(=O)O)cn4C3CC3)CC2CN)c(Cl)c1OC.CS(=O)(=O)O (racemic) | 16 µg/mL

Each compound was assayed on Pseudomonas aeruginosa (assay: Antimicrobial activity against extended spectrum beta-lactamases-producing Pseudomonas aeruginosa 10-9 after 18-24 hrs by two-fold serial dilution method).
Format: functional
Method in brief: as §1

Structure (SMILES) | MIC
COc1ccc(CO/N=C2\CN(c3nc4c(cc3F)c(=O)c(C(=O)O)cn4C3CC3)CC2CN)c(Cl)c1OC.CS(=O)(=O)O (racemic) | 8 µg/mL

The compounds below were run on Enterococcus faecium (assay: Antimicrobial activity against Enterococcus faecium 10-9 after 18-24 hrs by two-fold serial dilution method).
Format: functional
Method in brief: as §1

Structure (SMILES) | MIC
COc1ccc(CO/N=C2\CN(c3nc4c(cc3F)c(=O)c(C(=O)O)cn4C3CC3)CC2CN)c(Cl)c1OC.CS(=O)(=O)O (racemic) | 4 µg/mL

What follows are compounds tested on Enterococcus faecalis (assay: Antimicrobial activity against Enterococcus faecalis 10-5 after 18-24 hrs by two-fold serial dilution method).
Format: functional
Method in brief: as §1

Structure (SMILES) | MIC
COc1ccc(CO/N=C2\CN(c3nc4c(cc3F)c(=O)c(C(=O)O)cn4C3CC3)CC2CN)c(Cl)c1OC.CS(=O)(=O)O (racemic) | 0.25 µg/mL

The compounds below were run on Klebsiella pneumoniae (assay: Antimicrobial activity against Klebsiella pneumoniae 10-4 after 18-24 hrs by two-fold serial dilution method).
Format: functional
Method in brief: as §1

Structure (SMILES) | MIC
COc1ccc(CO/N=C2\CN(c3nc4c(cc3F)c(=O)c(C(=O)O)cn4C3CC3)CC2CN)c(Cl)c1OC.CS(=O)(=O)O (racemic) | > 128 µg/mL

The compounds below were run on Klebsiella pneumoniae (assay: Antimicrobial activity against extended spectrum beta-lactamases-producing Klebsiella pneumoniae 10-2 after 18-24 hrs by two-fold serial dilution method).
Format: functional
Method in brief: as §1

Structure (SMILES) | MIC
COc1ccc(CO/N=C2\CN(c3nc4c(cc3F)c(=O)c(C(=O)O)cn4C3CC3)CC2CN)c(Cl)c1OC.CS(=O)(=O)O (racemic) | > 128 µg/mL

These compounds were tested on Streptococcus pneumoniae (assay: Antimicrobial activity against extended spectrum beta-lactamases-producing Streptococcus pneumoniae 10-1 after 18-24 hrs by two-fold serial dilution method).
Format: functional
Method in brief: as §1

Structure (SMILES) | MIC
COc1ccc(CO/N=C2\CN(c3nc4c(cc3F)c(=O)c(C(=O)O)cn4C3CC3)CC2CN)c(Cl)c1OC.CS(=O)(=O)O (racemic) | 0.5 µg/mL

What follows are compounds tested on Escherichia coli (assay: Antimicrobial activity against extended spectrum beta-lactamases-producing Escherichia coli 10-2 after 18-24 hrs by two-fold serial dilution method).
Format: functional
Method in brief: as §1

Structure (SMILES) | MIC
COc1ccc(CO/N=C2\CN(c3nc4c(cc3F)c(=O)c(C(=O)O)cn4C3CC3)CC2CN)c(Cl)c1OC.CS(=O)(=O)O (racemic) | > 128 µg/mL

Each compound was assayed on Staphylococcus epidermidis (assay: Antimicrobial activity against extended spectrum beta-lactamases-producing methicillin-sensitive Staphylococcus epidermidis 10-15 after 18-24 hrs by two-fold serial dilution method).
Format: functional
Method in brief: as §1

Structure (SMILES) | MIC
COc1ccc(CO/N=C2\CN(c3nc4c(cc3F)c(=O)c(C(=O)O)cn4C3CC3)CC2CN)c(Cl)c1OC.CS(=O)(=O)O (racemic) | 1 µg/mL

These compounds were tested on Staphylococcus aureus (assay: Antimicrobial activity against extended spectrum beta-lactamases-producing methicillin-resistant Staphylococcus aureus 10-15 after 18-24 hrs by two-fold serial dilution method).
Format: functional
Method in brief: (§2)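 Agar twofold serial dilution MIC against clinical isolates. MIC was taken as the lowest concentration giving complete inhibition of bacterial growth after incubation at 35 °C for 18-24 h.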

Structure (SMILES) | MIC
COc1ccc(CO/N=C2\CN(c3nc4c(cc3F)c(=O)c(C(=O)O)cn4C3CC3)CC2CN)c(Cl)c1OC.CS(=O)(=O)O (racemic) | 0.25 µg/mL

Each compound was assayed on Klebsiella pneumoniae (assay: Antimicrobial activity against extended spectrum beta-lactamases-producing Klebsiella pneumoniae 10-3 after 18-24 hrs by two-fold serial dilution method).
Format: functional
Method in brief: as §1

Structure (SMILES) | MIC
COc1ccc(CO/N=C2\CN(c3nc4c(cc3F)c(=O)c(C(=O)O)cn4C3CC3)CC2CN)c(Cl)c1OC.CS(=O)(=O)O (racemic) | > 128 µg/mL

Each compound was assayed on Escherichia coli (assay: Antimicrobial activity against Escherichia coli 10-3 after 18-24 hrs by two-fold serial dilution method).
Format: functional
Method in brief: as §1

Structure (SMILES) | MIC
COc1ccc(CO/N=C2\CN(c3nc4c(cc3F)c(=O)c(C(=O)O)cn4C3CC3)CC2CN)c(Cl)c1OC.CS(=O)(=O)O (racemic) | 16 µg/mL

These compounds were tested on Pseudomonas aeruginosa (assay: Antimicrobial activity against extended spectrum beta-lactamases-producing Pseudomonas aeruginosa 10-18 after 18-24 hrs by two-fold serial dilution method).
Format: functional
Method in brief: as §1

Structure (SMILES) | MIC
COc1ccc(CO/N=C2\CN(c3nc4c(cc3F)c(=O)c(C(=O)O)cn4C3CC3)CC2CN)c(Cl)c1OC.CS(=O)(=O)O (racemic) | 16 µg/mL

These compounds were tested on Escherichia coli (assay: Antimicrobial activity against Escherichia coli 10-2 after 18-24 hrs by two-fold serial dilution method).
Format: functional
Method in brief: as §1

Structure (SMILES) | MIC
COc1ccc(CO/N=C2\CN(c3nc4c(cc3F)c(=O)c(C(=O)O)cn4C3CC3)CC2CN)c(Cl)c1OC.CS(=O)(=O)O (racemic) | 32 µg/mL

These compounds were tested on Staphylococcus aureus (assay: Antimicrobial activity against extended spectrum beta-lactamases-producing methicillin-resistant Staphylococcus aureus 10-11 after 18-24 hrs by two-fold serial dilution method).
Format: functional
Method in brief: as §2

Structure (SMILES) | MIC
COc1ccc(CO/N=C2\CN(c3nc4c(cc3F)c(=O)c(C(=O)O)cn4C3CC3)CC2CN)c(Cl)c1OC.CS(=O)(=O)O (racemic) | 1 µg/mL

These compounds were tested on Staphylococcus epidermidis (assay: Antimicrobial activity against extended spectrum beta-lactamases-producing methicillin-sensitive Staphylococcus epidermidis 10-13 after 18-24 hrs by two-fold serial dilution method).
Format: functional
Method in brief: as §1

Structure (SMILES) | MIC
COc1ccc(CO/N=C2\CN(c3nc4c(cc3F)c(=O)c(C(=O)O)cn4C3CC3)CC2CN)c(Cl)c1OC.CS(=O)(=O)O (racemic) | 0.03 µg/mL
